Test results published in ChEMBL document CHEMBL5058577, “EUbOPEN Chemogenomics Library 2 (Multiplex)” (2022).

System: Fibroblast
Experiment: Multiplex assay against human fibroblast
Format: toxicity, cell-based
Summary of the method: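 Four dyes were applied at seeding to live cells: Hoechst33342, BioTracker Green Microtubule Cytoskeleton Dye, MitoTracker Red and Annexin V Alexa Fluor 680. Imaging after compound addition used a CQ1 microscope at 37°C and 5% CO2. CellPathfinder machine-learning gating then sorted cells into Hoechst high-intensity objects or normal cells, normal cells into healthy, pyknosed or fragmented nuclei, and pyknosed cells into mitotic or apoptotic, with tubulin, mitochondrial-mass and membrane-permeability phenotypes given as per cents of healthy-nucleus cells.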

[1] = 12 h, 1 µM, compound concentration 1 uM, replicate 1
[2] = 12 h, 1 µM, compound concentration 1 uM, replicate 2
[3] = 12 h, 10 µM, compound concentration 10 uM, replicate 1
[4] = 12 h, 10 µM, compound concentration 10 uM, replicate 2
[5] = 24 h, 1 µM, compound concentration 1 uM, replicate 1
[6] = 24 h, 1 µM, compound concentration 1 uM, replicate 2
[7] = 24 h, 10 µM, compound concentration 10 uM, replicate 1
[8] = 24 h, 10 µM, compound concentration 10 uM, replicate 2
[9] = 48 h, 1 µM, compound concentration 1 uM, replicate 1
[10] = 48 h, 1 µM, compound concentration 1 uM, replicate 2
[11] = 48 h, 10 µM, compound concentration 10 uM, replicate 1
[12] = 48 h, 10 µM, compound concentration 10 uM, replicate 2

Compound: c1cc(OCCCN2CCCCC2)ccc1CN1CCCCC1 [JNJ-5207852]
- Population Apoptotic (%) [1]: 37%
- Population Fragmented Nuclei (%) [1]: 15%
- Population Healthy Nuclei (%) [1]: 64%
- Population Hoechst High Intensity Objects (%) [1]: 1%
- Population Membrane Permeable-Phenotype (%) [1]: 0%
- Population Mitochondria Different-Phenotype (%) [1]: 2%
- Population Mitotic Cells (%) [1]: 62%
- Population Normal (%) [1]: 98%
- Population Pyknosed Nuclei (%) [1]: 20%
- Population Tubulin-Different-Phenotype (%) [1]: 26%
- Total Cell Count [1]: 181
- Population Apoptotic (%) [2]: 26%
- Population Fragmented Nuclei (%) [2]: 24%
- Population Healthy Nuclei (%) [2]: 51%
- Population Hoechst High Intensity Objects (%) [2]: 7%
- Population Membrane Permeable-Phenotype (%) [2]: 8%
- Population Mitochondria Different-Phenotype (%) [2]: 5%
- Population Mitotic Cells (%) [2]: 73%
- Population Normal (%) [2]: 92%
- Population Pyknosed Nuclei (%) [2]: 23%
- Population Tubulin-Different-Phenotype (%) [2]: 49%
- Total Cell Count [2]: 153
- Population Apoptotic (%) [3]: 50%
- Population Fragmented Nuclei (%) [3]: 22%
- Population Healthy Nuclei (%) [3]: 68%
- Population Hoechst High Intensity Objects (%) [3]: 1%
- Population Membrane Permeable-Phenotype (%) [3]: 0%
- Population Mitochondria Different-Phenotype (%) [3]: 6%
- Population Mitotic Cells (%) [3]: 50%
- Population Normal (%) [3]: 98%
- Population Pyknosed Nuclei (%) [3]: 9%
- Population Tubulin-Different-Phenotype (%) [3]: 35%
- Total Cell Count [3]: 193
- Population Apoptotic (%) [4]: 43%
- Population Fragmented Nuclei (%) [4]: 36%
- Population Healthy Nuclei (%) [4]: 42%
- Population Membrane Permeable-Phenotype (%) [4]: 12%
- Population Mitochondria Different-Phenotype (%) [4]: 10%
- Population Mitotic Cells (%) [4]: 56%
- Population Pyknosed Nuclei (%) [4]: 20%
- Population Tubulin-Different-Phenotype (%) [4]: 60%
- Total Cell Count [4]: 114
- Population Apoptotic (%) [5]: 38%
- Population Fragmented Nuclei (%) [5]: 18%
- Population Healthy Nuclei (%) [5]: 66%
- Population Hoechst High Intensity Objects (%) [5]: 2%
- Population Membrane Permeable-Phenotype (%) [5]: 0%
- Population Mitochondria Different-Phenotype (%) [5]: 2%
- Population Mitotic Cells (%) [5]: 61%
- Population Normal (%) [5]: 97%
- Population Pyknosed Nuclei (%) [5]: 15%
- Population Tubulin-Different-Phenotype (%) [5]: 23%
- Total Cell Count [5]: 176
- Population Apoptotic (%) [6]: 33%
- Population Fragmented Nuclei (%) [6]: 28%
- Population Healthy Nuclei (%) [6]: 51%
- Population Hoechst High Intensity Objects (%) [6]: 5%
- Population Membrane Permeable-Phenotype (%) [6]: 5%
- Population Mitochondria Different-Phenotype (%) [6]: 6%
- Population Mitotic Cells (%) [6]: 66%
- Population Normal (%) [6]: 95%
- Population Pyknosed Nuclei (%) [6]: 19%
- Population Tubulin-Different-Phenotype (%) [6]: 55%
- Total Cell Count [6]: 160
- Population Apoptotic (%) [7]: 60%
- Population Fragmented Nuclei (%) [7]: 24%
- Population Healthy Nuclei (%) [7]: 65%
- Population Hoechst High Intensity Objects (%) [7]: 1%
- Population Membrane Permeable-Phenotype (%) [7]: 0%
- Population Mitochondria Different-Phenotype (%) [7]: 6%
- Population Mitotic Cells (%) [7]: 40%
- Population Normal (%) [7]: 99%
- Population Pyknosed Nuclei (%) [7]: 10%
- Population Tubulin-Different-Phenotype (%) [7]: 34%
- Total Cell Count [7]: 201
- Population Apoptotic (%) [8]: 41%
- Population Fragmented Nuclei (%) [8]: 45%
- Population Healthy Nuclei (%) [8]: 38%
- Population Hoechst High Intensity Objects (%) [8]: 5%
- Population Membrane Permeable-Phenotype (%) [8]: 4%
- Population Mitochondria Different-Phenotype (%) [8]: 13%
- Population Mitotic Cells (%) [8]: 58%
- Population Normal (%) [8]: 94%
- Population Pyknosed Nuclei (%) [8]: 15%
- Population Tubulin-Different-Phenotype (%) [8]: 67%
- Total Cell Count [8]: 118
- Population Apoptotic (%) [9]: 70%
- Population Fragmented Nuclei (%) [9]: 18%
- Population Healthy Nuclei (%) [9]: 63%
- Population Hoechst High Intensity Objects (%) [9]: 2%
- Population Membrane Permeable-Phenotype (%) [9]: 0%
- Population Mitochondria Different-Phenotype (%) [9]: 2%
- Population Mitotic Cells (%) [9]: 29%
- Population Normal (%) [9]: 97%
- Population Pyknosed Nuclei (%) [9]: 17%
- Population Tubulin-Different-Phenotype (%) [9]: 23%
- Total Cell Count [9]: 184
- Population Apoptotic (%) [10]: 44%
- Population Fragmented Nuclei (%) [10]: 32%
- Population Healthy Nuclei (%) [10]: 48%
- Population Hoechst High Intensity Objects (%) [10]: 4%
- Population Membrane Permeable-Phenotype (%) [10]: 5%
- Population Mitotic Cells (%) [10]: 55%
- Population Normal (%) [10]: 95%
- Population Pyknosed Nuclei (%) [10]: 18%
- Population Tubulin-Different-Phenotype (%) [10]: 50%
- Total Cell Count [10]: 160
- Population Apoptotic (%) [11]: 55%
- Population Fragmented Nuclei (%) [11]: 19%
- Population Healthy Nuclei (%) [11]: 70%
- Population Hoechst High Intensity Objects (%) [11]: 2%
- Population Membrane Permeable-Phenotype (%) [11]: 0%
- Population Mitochondria Different-Phenotype (%) [11]: 2%
- Population Mitotic Cells (%) [11]: 44%
- Population Normal (%) [11]: 97%
- Population Pyknosed Nuclei (%) [11]: 9%
- Population Tubulin-Different-Phenotype (%) [11]: 34%
- Total Cell Count [11]: 189
- Population Apoptotic (%) [12]: 30%
- Population Fragmented Nuclei (%) [12]: 48%
- Population Healthy Nuclei (%) [12]: 41%
- Population Hoechst High Intensity Objects (%) [12]: 3%
- Population Membrane Permeable-Phenotype (%) [12]: 5%
- Population Mitochondria Different-Phenotype (%) [12]: 11%
- Population Mitotic Cells (%) [12]: 69%
- Population Normal (%) [12]: 96%
- Population Pyknosed Nuclei (%) [12]: 10%
- Population Tubulin-Different-Phenotype (%) [12]: 66%
- Total Cell Count [12]: 132
